Results on 20 sequences are retold here after the EternaBench riboswitch data.

Data set [1] deals with MS2 coat protein. The data set can be described thus: apparent Kd, MS2 coat protein; higher = weaker binding; RNA-MaP array. In short, it runs like this: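 For each design, the apparent Kd is the median of binding-curve fits across its clusters. Designs measured on fewer than 10 clusters were dropped. The RNAs were transcribed from sequenced DNA templates on an Illumina sequencing chip and incubated at room temperature, with or without input ligand, with fluorescently labeled MS2 coat protein at 1.5 nM to 3 μM.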

In data set [2] the test system is MS2 coat protein. The data set is described as follows: apparent Kd, MS2 coat protein; higher = weaker binding; RNA-MaP array; FMN 200 µM where present. Conditions: designed as: OFF switch for flavin mononucleotide. The gist of the method:
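SNAP-549-labelled MS2 coat protein, doubled from 0.7 or 1.5 nM to 3 µM, was titrated over designs transcribed by stalled E. coli RNA polymerase on Illumina sequencing-chip clusters. Titrations were run without and then with constant ligand in 100 mM Tris-HCl pH 7.5, 80 mM KCl, 4 mM MgCl2, BSA, DTT, yeast tRNA and Tween-20. The apparent Kd is the median of filtered per-cluster fits to green signal normalised to red-channel RNA signal and control-cluster median Fmax.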

Where [3] appears, read: designed as: OFF switch for flavin mononucleotide, no ligand.
[4] abbreviates: ligand present: flavin mononucleotide, designed as: OFF switch for flavin mononucleotide.
The mark [5] stands for this setting: designed as: ON switch for flavin mononucleotide, no ligand.
Where [6] appears, read: ligand present: flavin mononucleotide, designed as: ON switch for flavin mononucleotide.
[7] abbreviates: designed as: ON switch for tryptophan, no ligand.
Setting [8] is: ligand present: tryptophan, designed as: ON switch for tryptophan.
[9] abbreviates: designed as: ON switch for theophylline, no ligand.
[10] abbreviates: ligand present: theophylline, designed as: ON switch for theophylline.

Turning to “GUUAGCACUUAAGGAUAUUGGAAGCGCGUCGUCCAAGAAGGUAAGUUCUUCGUCGACAUGAGGAUCACCCAUGUCAUGCAUGGC”, the results for the “apparent Kd” value in data set [1] (setting [3]) and in data set [1] (setting [4]) were 16.5 nM and 11.8 nM, respectively.

Turning to “GGGGGUUGGACAGGAUAUAGAGGUCUCGUGUGGAGAUGCACAACGACAUGAGGAUCACCCAUGUGCUAGAAGGGUCUGCGAUAG”, the figures for the “apparent Kd” value in data set [1] (setting [5]) and in data set [1] (setting [6]) were 19.3 nM and 16.1 nM, respectively.

In the case of “CAAUGAACAUGAGGAUCACCCAUGUAGUAAUGCGAGAAAACGAAGGAUAUAGCGAUACUACAUAGCAAGAAGGUCGCAAACAUA”, the “apparent Kd” value in data set [1] (setting [5]) is 40.4 nM; in data set [1] (setting [6]) it was 30.7 nM.

Consider “UACAUGAGGAUCACCCAUGUCAAACCGUUCUAGGACUAGGUAAGAAGGGUCAUCCUACAAUGUUGACAGGAUAUUACGUAGCUG”, for which the “apparent Kd” value in data set [1] (setting [5]) is 348 nM; in data set [1] (setting [6]), 71.3 nM.

As for “GCUUGACAUGAGGAUCACCCAUGUAAAUGAGAGACAGGAUAUACGAGACACGUAGGGUAGGUAGAAGGGUCGACUG”, the “apparent Kd” value turned out to be 15.1 nM in data set [1] (setting [5]) and 9.69 nM in data set [1] (setting [6]).

Consider “GUACACAUGAGGAUCACCCAUGUACUGGUACGAGGACCGGUACGGCCGCCACUCGCCGAGAUUCAUAACACAUCAGAAAGCUCAC”, for which the “apparent Kd” value is 17.6 nM in data set [1] (setting [7]) and 15.6 nM in data set [1] (setting [8]).

Take “UAUCGCGCGGCGGCCGCCACUAAUGGCAGAUCUGUCGACUAACAUGAGGAUCACCCAUGUCUAACUAGGACCGGGCCCAAGUUGU”: the “apparent Kd” value in data set [1] (setting [7]) was 47.5 nM; in data set [1] (setting [8]), 40.2 nM.

As to “CAGAGACAUGAGGAUCACCCAUGUUGAGAUACCAGCUUGGUAUCGAGCCCUUGGCAGCUCGCCCAUCGUCUAUAUCAGCCUGAGC”, the “apparent Kd” value amounted to 16.5 nM in data set [1] (setting [9]) and 20.2 nM in data set [1] (setting [10]).

Consider “GCUUAGAAACCUGAUACCAGUCAGCCCUAUGACAUGAGGAUCACCCAUGUGAUACUCACGGACCCUUGGCAGCAGGGUCGAUUAC”, for which the “apparent Kd” value came out at 695 nM in data set [1] (setting [9]) and 429 nM in data set [1] (setting [10]).

With “UCGGGUAAGCAGAAGGCACUAGAUUCUCUUUCAGCGAUAUAACAUGAGGAUCACCCAUGUAGAGGUGAGGAUAUGCAGAAACGC”, the “apparent Kd” value in data set [1] (setting [5]) is 169 nM; in data set [1] (setting [6]) it was 83.9 nM.

As to “AUCACUGAGCGAGGAUAUUAUUUCAAAUCAACGACGAUCCUACACAUGAGGAUCACCCAUGUUAGUAAGAAGGCGCGCCAGAUG”, the “apparent Kd” value is 62.5 nM in data set [1] (setting [3]) and 93.5 nM in data set [1] (setting [4]).

For “CGCCGUACGUCAGGAUAUCACAAUUGGAUCCAUCACAUGAGGAUCACCCAUGUUUACAAGUAGAAUGAGAAGGGACAAGGAUAA”, the entries for the “apparent Kd” value in data set [1] (setting [5]) and in data set [1] (setting [6]) were 49.3 nM and 43.8 nM, respectively.

In the case of “UUUAGACGGCAGAAGGCGGGCUCGCGCGGUGUACAUGAGGAUCACCCAUGUGUUUGCCAUCUACCCGAGGAUAUGCAGUGAUGG”, the entries for the “apparent Kd” value in data set [1] (setting [5]) and in data set [1] (setting [6]) were 39.4 nM and 13.2 nM, respectively.

As to “AGCUCACAUGAGGAUCACCCAUGUCAAUUGUCAUCCUAUUGUAGAAGGCCGACACUGAUAUUAACGGAGGAUAUACGAGACAAU”, the “apparent Kd” value in data set [1] (setting [5]) was determined as 15.2 nM; in data set [1] (setting [6]) it was 7.85 nM.

Consider “AGAAAUACAUGAGGAUCACCCAUGUGCAUCCUGACUAGUUGACAGGAUAUCAGUCUUACCUGGGCUGAGAAGGGUCCGCGUAGC”, for which, in data set [1] (setting [3]), the “apparent Kd” value was determined as 19.8 nM.

On to “CACCUCCAAGGAUAUACAUGAGGAUCACCCAUGUGGAUAACCUGGGCGCGCCGAGCAAGUAGAAGGUGGAUUGG”, for which the “apparent Kd” value in data set [1] (setting [3]) was found to be 10.9 nM; in data set [1] (setting [4]), 14.7 nM.

In the case of “GGUUGACAUGAGGAUCACCCAUGUGAGGAUAUAACAAGUGGGAGCUCUCCAUGAAAAGUUAGAAGGCACUUGGU”, the “apparent Kd” value is 61.8 nM in data set [1] (setting [3]) and 52.9 nM in data set [1] (setting [4]).

Turning to “ACAAGAGUAAAACAUACAUGAGGAUCACCCAUGUUAUCAACAAAGGAUAUCGUUGUGGUAGGGAACGAGAAGGUUGCAAAAUCA”, the results for the “apparent Kd” value in data set [1] (setting [5]) and in data set [1] (setting [6]) were 15.4 nM and 11.7 nM, respectively.

As for “CCGUCACAUGAGGAUCACCCAUGUGGUGAUACCAGCAGUCGACCCUGCCCUUGGCAGCACAUUAUCAUAAAAGCAAUCAGCAACG”, the “apparent Kd” value was 156 nM in data set [1] (setting [9]) and 149 nM in data set [1] (setting [10]).

On to “ACGCUUUGGGAGAAGGUACUUUAAAAUUUUUCCACAUGAGGAUCACCCAUGUAAGGAUAUCCCAUCGUUAAAUAUUCUACAGCA”, for which the “apparent Kd” value worked out at 8.98 nM in data set [2] (no ligand) and 7.26 nM in data set [2] (ligand present: flavin mononucleotide).

Broadly, the apparent Kd is the concentration giving half-maximal binding under the conditions of the assay.
